Calls of active or inactive are those of the source. No cut-off for these calls is given here.
Experiments:
[1] = test system: PC-3; experiment: Cytotoxicity against human PC3 cells […] Staphylococcus saprophyticus nitroreductase NtrB assessed as reduction in cell viability in presence of NADH as cofactor after 48 hrs by SRB assay; assay type: functional, cell-based; conditions: PC-3, 48 h
How it was run: (§1)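 Compounds were reduced outside the cells by purified His-tag (Ni column) Ssap-NtrB. The reaction mix held 600 µM NADH and compound (150, 39, 9 µM, or 180, 18, 1.8 nM) and was applied to PC-3 cells. Controls were compound alone in 25 mM Tris/HCl pH 7.5, and enzyme alone at 31 µg/mL. After 48 h, SRB absorbance was read at 492 nm and converted to % viability.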

[2] = test system: PC-3; experiment: Cytotoxicity against human PC3 cells assessed as reduction in cell viability after 48 hrs by SRB assay; assay type: functional, cell-based; how it was run: as §1
[3] = Cytotoxicity against human HUVEC cells assessed as cell viability at 9 to 150 uM after 48 hrs by MTT assay relative to control; assay type: cell-based; conditions: read-out: Activity
How it was run: (§2)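 Hep3B hepatoma, PC-3 prostate cancer and HUVEC (healthy control) cells were exposed to nitro compounds at 150, 75, 38, 19 and 9 µM for 24 h and 48 h. Viability was read by MTT assay, and IC50 values were derived from the growth inhibition curves.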

[4] = test system: PC-3; experiment: Cytotoxicity against human PC3 cells […] Staphylococcus saprophyticus nitroreductase NtrB assessed as cell viability at 150 uM in presence of NADH as cofactor after 48 hrs by SRB assay relative to control; assay type: functional; conditions: PC-3, 48 h, read-out: Activity; how it was run: as §1
[5] = biological target: T1, Putative nitroreductase (Staphylococcus saprophyticus subsp. saprophyticus (strain ATCC 15305 / DSM20229 / NCIMB 8711 / NCTC 7292 / S-41), UniProt Q4A0P1); experiment: Substrate activity at Staphylococcus saprophyticus nitroreductase expressed in Escherichia coli BL21 (DE3) assessed as retention time by HPLC analysis; assay type: ADME
T1 sequence (Q4A0P1 whole entry): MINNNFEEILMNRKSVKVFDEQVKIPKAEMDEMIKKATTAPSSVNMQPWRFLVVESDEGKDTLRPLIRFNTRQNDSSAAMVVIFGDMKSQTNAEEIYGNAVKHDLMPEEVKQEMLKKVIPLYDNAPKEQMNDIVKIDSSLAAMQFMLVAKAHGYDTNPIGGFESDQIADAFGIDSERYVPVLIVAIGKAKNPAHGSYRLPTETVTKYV

[6] = test system: Hep 3B2; experiment: Cytotoxicity against human Hep3B cells assessed as cell viability at 9 to 150 uM after 48 hrs by MTT assay relative to control; assay type: functional; how it was run: as §2
[7] = Cytotoxicity against human HUVEC cells assessed as cell viability at 9 to 150 uM after 24 hrs by MTT assay relative to control; assay type: cell-based; conditions: read-out: Activity; how it was run: as §2
[8] = test system: Hep 3B2; experiment: Cytotoxicity against human Hep3B cells assessed as cell viability at 9 to 150 uM after 24 hrs by MTT assay relative to control; assay type: functional; how it was run: as §2
[9] = biological target: T1, Putative nitroreductase; experiment: Substrate activity at Staphylococcus saprophyticus nitroreductase NtrB assessed as Kcat/Km using NADH as cofactor in Tris-Cl buffer at pH 7.5 by HPLC analysis relative to CB1954/NfsB; assay type: ADME
[10] = biological target: T1, Putative nitroreductase; experiment: Substrate activity at Staphylococcus saprophyticus nitroreductase NtrB assessed as enzyme specific activity using NADH as cofactor in Tris-Cl buffer at pH 7.5 by HPLC analysis; assay type: ADME
[11] = test system: Hep 3B2; experiment: Cytotoxicity against human Hep3B cells assessed as cell viability after 48 hrs by MTT assay; assay type: functional, cell-based; how it was run: as §2
[12] = test system: PC-3; experiment: Cytotoxicity against human PC3 cells assessed as cell viability at 9 to 150 uM after 24 hrs by MTT assay relative to control; assay type: functional; how it was run: as §2
[13] = test system: PC-3; experiment: Cytotoxicity against human PC3 cells assessed as cell viability at 9 to 150 uM after 48 hrs by MTT assay relative to control; assay type: functional; how it was run: as §2

Compound	IC50 [1]	Activity [2]	viability at 48 h, up to 150 µM [3]	viability at 150 µM [4]	Retention_time [5]	Activity [6]	viability at 24 h, up to 150 µM [7]	Activity [8]	fold change (FC) [9]	Activity [10]	IC50 [11]	Activity [12]	Activity [13]
O=[N+]([O-])c1ccc(N2CCCC(O)C2)c([N+](=O)[O-])c1 (stereo unspecified)	150 µM	inactive	> 80%	50%	14.9 min	>80%	> 80%	>80%	–	–	–	–	–
O=C(CC(F)(F)F)Nc1cc(N2CCOCC2)c([N+](=O)[O-])cc1[N+](=O)[O-]	–	–	51 to 80%	–	21.8 min	51 - 80%	> 80%	51 - 80%	4.73	0.99 U/mg	–	–	–
O=[N+]([O-])c1cc([N+](=O)[O-])c(Nc2ccc(S(=O)(=O)O)cc2)cc1Nc1ccc(S(=O)(=O)O)cc1	–	–	> 80%	–	4.4 min	–	> 80%	51 - 80%	2.37	2.12 U/mg	71.9 µM	>80%	>80%
O=[N+]([O-])c1ccc(Nc2cc(F)cc(F)c2)c([N+](=O)[O-])c1	–	inactive	51 to 80%	–	17.74 min	–	51 to 80%	>80%	–	–	89.4 µM	>80%	>80%
O=[N+]([O-])c1ccc(NC2CCCCC2)c([N+](=O)[O-])c1	> 150 µM	inactive	> 80%	50%	20.58 min	>80%	> 80%	>80%	–	–	–	>80%	>80%
O=[N+]([O-])c1ccc(N2CCOCC2)c([N+](=O)[O-])c1	> 150 µM	inactive	> 80%	50%	19.38 min	51 - 80%	> 80%	>80%	1.25	–	–	>80%	>80%
O=[N+]([O-])c1ccc(N2CCCCC2)c([N+](=O)[O-])c1	–	inactive	51 to 80%	–	24.21 min	–	> 80%	51 - 80%	–	0.49 U/mg	50.3 µM	>80%	>80%
CC(C)CC(=O)Oc1cc(N2CCOCC2)c([N+](=O)[O-])cc1[N+](=O)[O-]	–	–	51 to 80%	–	24.6 min	>80%	51 to 80%	>80%	–	–	–	–	–
CCC(=O)Oc1cc(N2CCOCC2)c([N+](=O)[O-])cc1[N+](=O)[O-]	–	–	51 to 80%	–	–	>80%	51 to 80%	>80%	–	–	–	–	–

— ChEMBL document CHEMBL4376859, “Prodrugs for nitroreductase-based cancer therapy-3: Antitumor activity of the novel dinitroaniline prodrugs/Ssap-NtrB enzyme suicide gene system: Synthesis, in vitro and in silico evaluation in prostate cancer” (Eur J Med Chem, 2020)
